Assay [1] can be described thus: Inhibition of Escherichia coli PDHc-E1 expressed in Escherichia coli TB1 using sodium pyruvate as substrate and ThDP after 3 mins by 2,6-DCPIP based microplate reader method. In a few lines:
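The enzyme (7.1 µM) was preincubated 3 min at 37 °C with varied inhibitor in 50 mM K3PO4 pH 7.2, 2.0 mM pyruvate and 0.8 mM 2,6-DCPIP. ThDP (0–200 µM) started the reaction, read as A600 decrease. IC50 came from a Hill fit of initial rates.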

Assay [2] can be described thus: Antibacterial activity against Synechocystis sp. PCC 6803. The class given is functional.
A short description of assay [3]: Antibacterial activity against Synechocystis sp. PCC 6803 at 10 uM. The class given is functional.
The subject of assay [4] is Alternaria solani. Put plainly: Antifungal activity against Alternaria solani at 100 ug/ml. In kind it is functional.
The test system of assay [5] is Rhizoctonia solani. Put plainly: Antifungal activity against Rhizoctonia solani at 100 ug/ml. The class given is functional.
The test system of assay [6] is Botrytis cinerea. Put plainly: Antifungal activity against Botrytis cinerea at 100 ug/ml. In kind it is functional.
Assay [7] deals with Colletotrichum orbiculare. The experiment in a line: Antifungal activity against Colletotrichum orbiculare at 100 ug/ml. In kind it is functional.
The test system of assay [8] is Escherichia coli. The experiment in a line: Inhibition of Escherichia coli PDHc-E1 expressed in Escherichia coli TB1 at 100 uM using sodium pyruvate as substrate after 3 mins by 2,6-DCPIP based microplate reader method.
Assay [9] deals with T1, Pyruvate dehydrogenase E1 component subunit alpha, somatic form, mitochondrial (Sus scrofa) (UniProt P29804).
T1 sequence (whole entry): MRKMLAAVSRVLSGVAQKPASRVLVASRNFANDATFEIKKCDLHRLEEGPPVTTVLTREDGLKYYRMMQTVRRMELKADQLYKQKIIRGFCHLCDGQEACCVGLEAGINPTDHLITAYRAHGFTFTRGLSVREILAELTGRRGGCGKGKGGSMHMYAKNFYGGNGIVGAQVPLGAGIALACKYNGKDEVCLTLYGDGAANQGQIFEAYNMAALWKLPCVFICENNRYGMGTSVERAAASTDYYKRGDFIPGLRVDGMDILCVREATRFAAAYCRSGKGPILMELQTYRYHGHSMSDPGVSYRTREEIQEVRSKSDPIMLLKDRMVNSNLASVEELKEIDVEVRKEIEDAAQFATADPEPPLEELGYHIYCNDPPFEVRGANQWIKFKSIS
The experiment in a line: Inhibition of pig heart PDHc-E1 using sodium pyruvate as substrate at 100 uM after 3 mins by 2,6-DCPIP based microplate reader method.

Assay [10] can be described thus: Inhibition of Escherichia coli PDHc-E1 E571A mutant expressed in Escherichia coli TB1 using sodium pyruvate as substrate and ThDP after 3 mins by 2,6-DCPIP based microplate reader method. In a few lines:
(§1)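 Point mutants were made by PCR mutagenesis on a pMAL-c2x-PDHc-E1 template, DpnI-digested and passed through DH5α. […] Assays used 7.1 µM enzyme, 50 mM K3PO4 pH 7.2, 2.0 mM pyruvate and 0.8 mM DCPIP, with 3 min preincubation at 37 °C and ThDP (0–200 µM) start. A600 was read and IC50 taken by Hill fit.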

A short description of assay [11]: Inhibition of Escherichia coli PDHc-E1 V192A mutant expressed in Escherichia coli TB1 using sodium pyruvate as substrate and ThDP after 3 mins by 2,6-DCPIP based microplate reader method. In a few lines: as §1
Assay [12] in a line: Inhibition of Escherichia coli PDHc-E1 M194A mutant expressed in Escherichia coli TB1 using sodium pyruvate as substrate and ThDP after 3 mins by 2,6-DCPIP based microplate reader method. The procedure, abridged:
as §1

Assay [13] is described as follows: Inhibition of Escherichia coli PDHc-E1 F602A mutant expressed in Escherichia coli TB1 using sodium pyruvate as substrate and ThDP after 3 mins by 2,6-DCPIP based microplate reader method. In a few lines: as §1
Assay [14] is described as follows: Inhibition of Escherichia coli PDHc-E1 E522A mutant expressed in Escherichia coli TB1 using sodium pyruvate as substrate and ThDP after 3 mins by 2,6-DCPIP based microplate reader method. The procedure, abridged:
as §1

Assay [15] can be described thus: Inhibition of Escherichia coli TB1 PDHc-E1 H106A mutant expressed in Escherichia coli TB1 using sodium pyruvate as substrate and ThDP after 3 mins by 2,6-DCPIP based microplate reader method. In a few lines:
as §1

Assay [16] can be described thus: Inhibition of Escherichia coli TB1 PDHc-E1 K392A mutant expressed in Escherichia coli TB1 using sodium pyruvate as substrate and ThDP after 3 mins by 2,6-DCPIP based microplate reader method. The procedure, abridged: as §1
The test system of assay [17] is Escherichia coli. Put plainly: Selectivity index, ratio of IC50 for Escherichia coli PDHc-E1 K392A mutant to IC50 for Escherichia coli WT PDHc-E1.
Assay [18] deals with Escherichia coli. The experiment in a line: Selectivity index, ratio of IC50 for Escherichia coli PDHc-E1 H106A mutant to IC50 for Escherichia coli WT PDHc-E1.

One may read the IC50 as the concentration that inhibits the measured activity by half. Lower therefore signals inhibition by little substance. As a reminder, the EC50 is the concentration giving half of the maximal effect. The inhibition is the share of the control response that was lost under treatment. A higher inhibition goes with a response far below the control. With `CNc1nc(C(F)(F)F)c(-c2nnc(SCc3cn(Cc4cnc(C)nc4N)nn3)o2)s1`, the IC50 in [1] was 0.97 µM; in [10] it was 5.02 µM; in [11], 33.2 µM; in assay [12], 19.1 µM; in assay [13] it was 5.08 µM; in [14], 10.8 µM. The figures for the IC50 in assay [15] and in assay [16] were 11.6 µM and 20.4 µM, respectively. The response in assay [2] was half-maximal at 0.83 µM (EC50). In assay [3], this molecule yielded an inhibition at 10 µM of 90%. For the same molecule, the inhibition at 100 µg/mL in assay [4] is 41%; in assay [5], 14%; in assay [6], 50%; in [7] it was 36%. The figures for the inhibition in assay [8] and in assay [9] were 100% and 26.1%, respectively. In addition, the figures for the Ratio IC50 in [17] and in assay [18] were 20 and 11, respectively.

The values above are taken from ChEMBL document CHEMBL3774346, “Rational design, synthesis and biological evaluation of 1,3,4-oxadiazole pyrimidine derivatives as novel pyruvate dehydrogenase complex E1 inhibitors” (Bioorg Med Chem, 2016).
